Measured values pooled from the literature.
Compare with care: the assays were run in different laboratories.
Cell line: PC-3
Observed: cell growth or viability

Compound | test | setting | IC50
CN1CCN(C/C=N/NC(=O)Nc2cc3c(Nc4ccc(F)c(Cl)c4)ncnc3cc2O[C@H]2CCOC2)CC1 | MTT | 72 h | 1830 nM
COc1ccc(/C=C/c2cc(C)no2)cc1 | MTT | 72 h | > 100000 nM
N=C(Nc1ccccc1)c1cc2c(-c3ccccc3)n[nH]c2c(Nc2ccccc2)n1 | MTS | 48 h | 1200 nM
C=CC(=O)Nc1ccc(Cn2cc(C[C@@]3(O)C[C@@H]4c5cc(OCc6cc(C)cc(C)c6)c(OCc6cc(C)cc(C)c6)cc5CCN4[C@@H](C)C3)nn2)cc1 | MTT | – | 161 nM
CC(C)C[C@H](NC(=O)[C@H](Cc1ccccc1)NC(=O)c1cnccn1)B(O)O | ATP luminescence | – | 12 nM
COc1cc2ncnc(Nc3ccc(F)c(Cl)c3)c2cc1NC(=O)N/N=C/CN1CCN(C)CC1 | MTT | 72 h | 5030 nM
COC1=CC(=O)N(C(=O)[C@@H](CCC(Cl)(Cl)Cl)NC(=O)C(C)(C)C)[C@@H]1CCC(Cl)Cl | resazurin | 72 h | 28000 nM
CN(C)CCCn1cccc1/C=N/NC(=O)Nc1cc2c(Nc3ccc(F)c(Cl)c3)ncnc2cc1O[C@H]1CCOC1 | MTT | 72 h | 3740 nM
Cc1cc(C)cc(COc2cc3c(cc2OCc2cc(C)cc(C)c2)[C@H]2C[C@](O)(Cc4cn(Cc5ccc(C#N)cc5)nn4)C[C@H](C)N2CC3)c1 | MTT | – | 371 nM
CCn1cnc2ccc(/C=C/C(=O)NO)cc2c1=O | SRB | 48 h | 7040 nM
Cc1cc(C)cc(COc2cc3c(cc2OCc2cc(C)cc(C)c2)[C@H]2C[C@](O)(Cc4cn(-c5ccccc5)nn4)C[C@H](C)N2CC3)c1 | MTT | – | 264 nM
COc1ccc2c(c1OC)C(=O)O[C@@H]2[C@H]1c2c(c(Br)c3c(c2OC)OCO3)CCN1C | MTT | 48 h | 182000 nM
Cc1ccc(C(=O)O)c(NC(=O)c2ccc(N)cc2)c1 | MTT | – | > 120000 nM
COc1cc2ncnc(Nc3ccc(F)c(Cl)c3)c2cc1NC(=O)N/N=C/c1cccn1CCN1CCOCC1 | MTT | 72 h | 820 nM
Cc1ccc(Cn2cc(C[C@@]3(O)C[C@@H]4c5cc(OCc6cc(C)cc(C)c6)c(OCc6cc(C)cc(C)c6)cc5CCN4[C@@H](C)C3)nn2)cc1 | MTT | – | 375 nM
C[C@H]1O[C@@H](n2cc(F)c(=O)[nH]c2=O)[C@H](O)[C@@H]1O | CCK-8 | 48 h | > 50000 nM
CC(C)c1n[nH]c2c(Nc3ccccc3)nc(CNCc3ccccc3)cc12 | MTS | 48 h | 5800 nM
COc1c(C)cnc(COc2ccc(NC(=O)Nc3ccc(Cl)c(C(F)(F)F)c3)cc2)c1C | MTT | 72 h | > 100000 nM

Compound | test | setting | IC50
Cc1cc(C)cc(COc2cc3c(cc2OCc2cc(C)cc(C)c2)[C@H]2C[C@](O)(Cc4cn(Cc5ccncc5)nn4)C[C@H](C)N2CC3)c1 | MTT | – | 167 nM
COc1c(C)cnc(COc2ccc(NC(=O)Nc3cccc(C(F)(F)F)c3)cc2)c1C | MTT | 72 h | > 100000 nM
COc1cc2ncnc(Nc3ccc(F)c(Cl)c3)c2cc1NC(=O)N/N=C/c1cccn1CCN(C)C | MTT | 72 h | 1250 nM
O=C(/C=C/c1ccc(CN(CCO)CCc2c[nH]c3ccccc23)cc1)NO | resazurin | 72 h | 71 nM
Cc1cc(C)cc(COc2cc3c(cc2OCc2cc(C)cc(C)c2)[C@H]2C[C@](O)(Cc4cn(Cc5ccc(S(C)(=O)=O)cc5)nn4)C[C@H](C)N2CC3)c1 | MTT | – | 223 nM
Cc1c(OCC(F)(F)F)ccnc1COc1ccc(NC(=O)Nc2ccc(F)cc2)cc1 | MTT | 72 h | 60200 nM
O=C(N/N=C/CN1CCCCC1)Nc1cc2c(Nc3ccc(F)c(Cl)c3)ncnc2cc1O[C@H]1CCOC1 | MTT | 72 h | 810 nM
Cc1c(OCC(F)(F)F)ccnc1COc1ccc(NC(=O)Nc2cccc(C(F)(F)F)c2)cc1 | MTT | 72 h | > 100000 nM
COc1cc2ncnc(Nc3ccc(F)c(Cl)c3)c2cc1NC(=O)N/N=C/CN1CCCCC1 | MTT | 72 h | 5760 nM
COc1ccnc(COc2ccc(NC(=O)Nc3ccc(Cl)cc3)cc2)c1OC | MTT | 72 h | > 100000 nM
C/C=C/C(=O)Nc1ccc(CCn2cc(C[C@@]3(O)C[C@@H]4c5cc(OCc6cc(C)cc(C)c6)c(OCc6cc(C)cc(C)c6)cc5CCN4[C@@H](C)C3)nn2)cc1 | MTT | – | 273 nM
COc1ccnc(COc2ccc(NC(=O)Nc3cccc(C(F)(F)F)c3)cc2)c1OC | MTT | 72 h | 75000 nM
COc1cc2ncnc(Nc3ccc(F)c(Cl)c3)c2cc1NC(=O)N/N=C/c1cccn1CCN1CCCC1 | MTT | 72 h | 1240 nM
COc1c(C)cnc(COc2ccc(NC(=O)Nc3ccc(Cl)cc3)cc2)c1C | MTT | 72 h | 47900 nM
C=CC(=O)Nc1ccc(CCn2cc(C[C@@]3(O)C[C@@H]4c5cc(OCc6cc(C)cc(C)c6)c(OCc6cc(C)cc(C)c6)cc5CCN4[C@@H](C)C3)nn2)cc1 | MTT | – | 252 nM
COc1c(C)cnc(COc2ccc(NC(=O)Nc3ccc(F)cc3)cc2)c1C | MTT | 72 h | 43300 nM
O=C(/C=C/c1ccc2ncn(Cc3ccccc3F)c(=O)c2c1)NO | SRB | 48 h | 639 nM
